Assay results from different studies.
pEC50, pIC50, pKd, pKi: −log10 of the molar value.
gyrA: DNA gyrase subunit A (gyrA, Escherichia coli K-12, UniProt P0AES4)
OPRD1: Delta-type opioid receptor (OPRD1, Homo sapiens, UniProt P41143)
gag-pol reverse transcriptase: Gag-Pol polyprotein, reverse transcriptase (gag-pol, Human immunodeficiency virus 1, UniProt P03366)

Compound | target | read-out | mode | method | measurement | value
CC(C)Oc1c(NC(=O)c2ccc(NC(=O)[C@H](CC(N)=O)NC(=O)c3ccc(NC(=O)Cc4ccc(C#N)cc4)cc3)cc2)ccc(C(=O)Nc2ccc(C(=O)O)cc2)c1O | gyrA | enzyme activity | inhibitor |  | pIC50 | 4.79
Cc1cnc(-c2ccc(-c3ccc(NC(=O)Nc4c(F)cc(F)cc4F)cc3F)c3c2C(=O)NC3)[nH]1 | STE20-like serine/threonine-protein kinase (SLK, Homo sapiens, UniProt Q9H2G2) | binding |  | competition with immobilised ligand | pKd | 9.52
O[C@@H]1[C@H](O)[C@@H]2C[C@@H]2[C@H]1n1cnc2c(NCc3cccc(Cl)c3)ncnc21 | OPRD1 | ligand displacement |  | radioligand | pKi | < 5.00
CC(C)Oc1c(NC(=O)c2ccc(NC(=O)[C@H](CC(N)=O)NC(=O)c3ccc(NC(=O)c4ccccc4)cc3)cc2)ccc(C(=O)Nc2ccc(C(=O)O)cc2)c1O | gyrA | enzyme activity | inhibitor |  | pIC50 | 5.40
CCn1c(-c2nc3ccc(C(=O)N4CCCC(N)C4)cc3n2C)cc2ccccc21 (stereo not shown) | 5-hydroxytryptamine receptor 3A (HTR3A, Homo sapiens, UniProt P46098) | calcium signal | agonist |  | pEC50 | < 4.30
CNC(=O)[C@@]12C[C@@H]1[C@@H](n1cnc3c(NC)nc(C#Cc4ccc(Br)s4)nc31)[C@H](O)[C@@H]2O | OPRD1 | ligand displacement |  | radioligand | pKi | < 5.00
Cc1ccc(S(=O)(=O)NCCCCNC(=O)c2[nH]c3ccc(Cl)cc3c2S(=O)(=O)c2cc(C)cc(C)c2)cc1 | gag-pol reverse transcriptase | enzyme activity | inhibitor | ELISA | pIC50 | 6.85
N#Cc1ccc(Nc2nc(N)cc(Oc3c(F)cc(-c4ccccc4)cc3F)n2)cc1 | gag-pol reverse transcriptase | enzyme activity | inhibitor |  | pIC50 | 7.15
CNc1nc(C#Cc2ccc(Cl)s2)nc2c1ncn2[C@H]1[C@H](O)[C@H](O)[C@]2(C(=O)OCCC(C)C)C[C@H]12 | OPRD1 | ligand displacement |  | radioligand | pKi | < 5.00
CO[C@@H](C(N)=O)[C@H](NC(=O)c1ccc(NC(=O)c2ccc(C#N)cc2)cc1)C(=O)Nc1ccc(C(=O)Nc2ccc(C(=O)Nc3ccc(C(=O)O)cc3)c(O)c2OC(C)C)cc1 | gyrA | enzyme activity | inhibitor |  | pIC50 | 6.40
Cc1cc(C)cc(S(=O)(=O)c2c(C(=O)NCCCNS(=O)(=O)c3ccccc3F)[nH]c3ccc(Cl)cc23)c1 | gag-pol reverse transcriptase | enzyme activity | inhibitor | ELISA | pIC50 | 7.12
CNC(=O)[C@@]12C[C@@H]1[C@@H](n1cnc3c(NC)cc(C#Cc4ccc(Cl)s4)nc31)[C@H](O)[C@@H]2O | OPRD1 | ligand displacement |  | radioligand | pKi | < 5.00
Cc1cc(C)cc(S(=O)(=O)c2c(C(=O)NCCCCNS(=O)(=O)c3ccc(Br)cc3)[nH]c3ccc(Cl)cc23)c1 | gag-pol reverse transcriptase | enzyme activity | inhibitor | ELISA | pIC50 | 6.82
CNC(=O)[C@@]12C[C@@H]1[C@@H](n1cnc3c(NCCCO)nc(C#Cc4ccc(Cl)s4)nc31)[C@H](O)[C@@H]2O | OPRD1 | ligand displacement |  | radioligand | pKi | < 5.00
N#Cc1ccc(Nc2nc(N)cc(Oc3ccc(-c4ccc(C#N)cc4)cc3Cl)n2)cc1 | gag-pol reverse transcriptase | enzyme activity | inhibitor |  | pIC50 | 7.52
Cc1cc(C)cc(S(=O)(=O)c2c(C(=O)NCCNS(=O)(=O)c3ccccc3F)[nH]c3ccc(Cl)cc23)c1 | gag-pol reverse transcriptase | enzyme activity | inhibitor | ELISA | pIC50 | 7.08
CNC(=O)[C@@]12C[C@@H]1[C@@H](n1cnc3c(NC)nc(C#Cc4ccc(Cl)s4)nc31)[C@H](O)[C@@H]2O | OPRD1 | ligand displacement |  | radioligand | pKi | < 5.00
Cc1cc(C)cc(S(=O)(=O)c2c(C(=O)NCCCCNS(=O)(=O)c3ccc(F)cc3)[nH]c3ccc(Cl)cc23)c1 | gag-pol reverse transcriptase | enzyme activity | inhibitor | ELISA | pIC50 | 6.82
CCCCC(=O)[C@@]12C[C@@H]1[C@@H](n1ccc3c(NC)nc(C#Cc4ccc(Cl)s4)nc31)[C@H](O)[C@@H]2O | OPRD1 | ligand displacement |  | radioligand | pKi | < 5.00
Cc1cc(C)cc(S(=O)(=O)c2c(C(=O)NCCCCCNS(=O)(=O)c3ccc([N+](=O)[O-])cc3)[nH]c3ccc(Cl)cc23)c1 | gag-pol reverse transcriptase | enzyme activity | inhibitor | ELISA | pIC50 | 6.80
CC(C)Oc1c(NC(=O)c2ccc(NC(=O)[C@H](CC(N)=O)NC(=O)c3ccc(-c4nn[nH]c4-c4ccc(C#N)cc4)cc3)cc2)ccc(C(=O)Nc2ccc(C(=O)O)cc2)c1O | gyrA | enzyme activity | inhibitor |  | pIC50 | < 4.30
Cc1cc(C)cc(S(=O)(=O)c2c(C(=O)NCCCCCNS(=O)(=O)c3ccc(C#N)cc3)[nH]c3ccc(Cl)cc23)c1 | gag-pol reverse transcriptase | enzyme activity | inhibitor | ELISA | pIC50 | 6.80
CC(C)Oc1c(NC(=O)c2ccc(NC(=O)[C@H](CC(N)=O)NC(=O)c3ccc(NC(=O)c4ccc(C5(C(F)(F)F)N=N5)cc4)cc3)cc2)ccc(C(=O)Nc2ccc(C(=O)O)cc2)c1O | gyrA | enzyme activity | inhibitor |  | pIC50 | 4.80
Cc1cc(C)cc(S(=O)(=O)c2c(C(=O)NCCCNS(=O)(=O)c3cccnc3)[nH]c3ccc(Cl)cc23)c1 | gag-pol reverse transcriptase | enzyme activity | inhibitor | ELISA | pIC50 | 7.39
CC1=C(/C=C/C2=CCC[C@@]3(C)[C@H]2CC[C@@H]3[C@@](C)(O)CCCC(C)C)C[C@@H](O)CC1 | Oxysterols receptor LXR-alpha (NR1H3, Homo sapiens, UniProt Q13133) | coactivator recruitment | agonist | TR-FRET | pEC50 | 7.00 to 8.00
